Reference: ChEMBL document CHEMBL3244208, “Quantitative structure-activity relationships for 5-substituted 8-hydroxyquinolines as inhibitors of dental plaque” (J Med Chem, 1977)

What was measured:
[1] = 1-Octanol-water partition coefficient, log P of the compound by spectrophotometer analysis; type: physicochemical
Outline: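 Shake-flask partition between 1-octanol and water. Phase-volume ratio and sample amount set so that test-layer absorbance after partitioning fell between 0.2 and 0.9 in a 1-cm cell. The solute was measured by UV spectrophotometry in one layer only, and the other layer was obtained by difference. P = C_octanol/C_water. At least triplicate runs with different sample amounts, log P averaged.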

[2] = 1-Octanol-water partition coefficient, log P of the compound by spectrophotometer analysis corrected for ionization; type: physicochemical
Outline: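 Octanol-water log P was measured by the shake-flask method: UV-spectrophotometric assay of one phase, the other by difference, at least triplicate runs with different sample amounts, averaged. The measured log P was then corrected for ionization.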

[3] = Ionization constant, pKa of quinoline nitrogen group of the compound at 1 mM by potentiometric analysis; type: physicochemical
Outline: (§1)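 Potentiometric titration of 10⁻³ M test solutions in ethanol (95%)–water mixtures of varying proportion, 100 ml per titration, at 25 ± 0.1 °C under nitrogen with stirring. Titrant added in 0.25-ml aliquots, with stirring and gas stopped for each pH reading. Acidic function titrated with 0.02 N KOH, basic function with 0.02 N HCl. Boiled distilled, deionized water used for dilutions.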

[4] = Ionization constant, pKa of 8-hydroxyl group of the compound at 1 mM by potentiometric analysis; type: physicochemical; outline: as §1
Streptococcus mutans = experiment: Antibacterial activity against Streptococcus mutans No.6715 assessed as inhibition of bacterial growth after 24 to 48 hrs by spectrophotometric analysis; type: functional; conditions: for MIC: Streptococcus mutans, No.6715
Outline: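 S. mutans No. 6715, pure plaque-forming strain; media inoculated with 0.20 ml of a 24-h culture. Incubated anaerobically at 37 °C. Growth was read spectrophotometrically (% T) at 24 and 48 h. Dilution series run in sets of five tubes. MIC (molar) was taken as the lowest drug level whose tubes read above 60% T at 24 h.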

[5] = Ionization constant, pKa of substituent at 5th position of the compound at 1 mM by potentiometric analysis; type: physicochemical; outline: as §1

O=[N+]([O-])c1ccc(O)c2ncccc12 [NITROXOLINE]
logP [1]: -1.17
logP [2]: 0.11
pKa at 1000 µM [3]: 3.68
pKa at 1000 µM [4]: 5.97

Cc1ccc(O)c2ncccc12 [TILIQUINOL]
logP [1]: 2.38
logP [2]: 2.38
pKa at 1000 µM [3]: 5.25
pKa at 1000 µM [4]: 9.92

COc1ccc(O)c2ncccc12.Cl
log(1/MIC) (Streptococcus mutans): -1.602
MIC (Streptococcus mutans): 40 µM

COc1ccc(O)c2ncccc12
logP [1]: 2.1
logP [2]: 2.1
pKa at 1000 µM [3]: 4.84
pKa at 1000 µM [4]: 9.96

Cl.Oc1cccc2cccnc12
log(1/MIC) (Streptococcus mutans): -0.301
MIC (Streptococcus mutans): 2 µM

CN(C)Cc1ccc(O)c2ncccc12
logP [1]: 1.06
logP [2]: 2.37
pKa at 1000 µM [3]: 4.47
pKa at 1000 µM [4]: 9.46
pKa at 1000 µM [5]: 8.66

CCN(CC)Cc1ccc(O)c2ncccc12.Cl
log(1/MIC) (Streptococcus mutans): -1.602
MIC (Streptococcus mutans): 40 µM

Cl.Oc1ccc(I)c2cccnc12
log(1/MIC) (Streptococcus mutans): -0.602
MIC (Streptococcus mutans): 4 µM

Cl.OCc1ccc(O)c2ncccc12
log(1/MIC) (Streptococcus mutans): -2
MIC (Streptococcus mutans): 100 µM

COC(=O)Cc1ccc(O)c2ncccc12
pKa at 1000 µM [3]: 4.72
pKa at 1000 µM [4]: 9.46

COC(=O)Cc1ccc(O)c2ncccc12.Cl
log(1/MIC) (Streptococcus mutans): -2.903
MIC (Streptococcus mutans): 800 µM

Oc1ccc(Cl)c2cccnc12 [CLOXYQUIN]
logP [1]: 2.91
logP [2]: 2.94
pKa at 1000 µM [3]: 3.8
pKa at 1000 µM [4]: 8.7

O=Cc1ccc(O)c2ncccc12
logP [2]: 2.07
pKa at 1000 µM [3]: 4.42
pKa at 1000 µM [4]: 7.01

CC(=O)c1ccc(O)c2ncccc12
logP [2]: 1.96
pKa at 1000 µM [3]: 4.07
pKa at 1000 µM [4]: 7.62

Cc1ccc(O)c2ncccc12.Cl
log(1/MIC) (Streptococcus mutans): -1.301
MIC (Streptococcus mutans): 20 µM

Cl.O=Cc1ccc(O)c2ncccc12
log(1/MIC) (Streptococcus mutans): -0.778
MIC (Streptococcus mutans): 6 µM

Cl.O=[N+]([O-])c1ccc(O)c2ncccc12
log(1/MIC) (Streptococcus mutans): -1.903
MIC (Streptococcus mutans): 80 µM

CCOC(=O)Cc1ccc(O)c2ncccc12
logP [2]: 2.27
pKa at 1000 µM [3]: 4.72
pKa at 1000 µM [4]: 9.4

CCOC(=O)Cc1ccc(O)c2ncccc12.Cl
log(1/MIC) (Streptococcus mutans): -2.903
MIC (Streptococcus mutans): 800 µM

CCN(CC)Cc1ccc(O)c2ncccc12
logP [1]: 1.41
logP [2]: 4.41
pKa at 1000 µM [3]: 4.48
pKa at 1000 µM [4]: 9.19
pKa at 1000 µM [5]: 9.32

N#CCc1ccc(O)c2ncccc12
logP [2]: 1.82
pKa at 1000 µM [3]: 4.3
pKa at 1000 µM [4]: 9.25

CC(=O)c1ccc(O)c2ncccc12.Cl
log(1/MIC) (Streptococcus mutans): -0.602
MIC (Streptococcus mutans): 4 µM

OCc1ccc(O)c2ncccc12
logP [1]: 1
logP [2]: 1
pKa at 1000 µM [3]: 4.93
pKa at 1000 µM [4]: 9.53

CN(C)Cc1ccc(O)c2ncccc12.Cl
log(1/MIC) (Streptococcus mutans): -1.602
MIC (Streptococcus mutans): 40 µM

Oc1ccc(I)c2cccnc12
logP [2]: 3.29
pKa at 1000 µM [3]: 4.43
pKa at 1000 µM [4]: 8.31

Cl.N#CCc1ccc(O)c2ncccc12
log(1/MIC) (Streptococcus mutans): -1.778
MIC (Streptococcus mutans): 60 µM

Cl.Oc1ccc(Cl)c2cccnc12
log(1/MIC) (Streptococcus mutans): -0.301
MIC (Streptococcus mutans): 2 µM

Oc1cccc2cccnc12 [OXYQUINOLINE]
logP [2]: 1.95
pKa at 1000 µM [3]: 5.14
pKa at 1000 µM [4]: 9.64
